Measured values published in ChEMBL document CHEMBL4665669, “Novel tertiary sulfonamide derivatives containing benzimidazole moiety as potent anti-gastric cancer agents: Design, synthesis and SAR studies” (Eur J Med Chem, 2019).
Activity calls are given as the source filed them. The rule behind the calls is not given here.

Experiments:
HGC-27 [1] = assay: Induction of apoptosis in human HGC-27 cells after 48 hrs by flow cytometry analysis; assay type: functional, cell-based; settings: dose micromol/L 0.5-1.5, time 48.0 hrs
MGC-803 [2] = assay: Induction of apoptosis in human MGC-803 cells assessed as increase in nucleus concentration at 0.5 to 1.5 umol/L after 48 hrs by imaging analysis; assay type: functional, cell-based; settings: dose micromol/L 0.5-1.5, time 48.0 hrs
MGC-803 [3] = assay: Induction of apoptosis in human MGC-803 cells after 48 hrs by flow cytometry analysis; assay type: functional, cell-based; settings: dose micromol/L 0.5-1.5, time 48.0 hrs
HGC-27 [4] = assay: Inhibition of Akt/mTOR signalling pathway in human HGC-27 cells assessed as decrease in AKT phosphorylation at Ser473 residue at 0.5 to 1.5 umol/L after 48 hrs by Western blot analysis; assay type: cell-based; settings: dose micromol/L 0.5-1.5, time 48.0 hrs
Outline: (§1)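 Cells treated with graded concentrations or DMSO for 48 h, then harvested and lysed. Lysates denatured, resolved by SDS-PAGE and transferred to nitrocellulose. Membranes blocked with 5% skimmed milk and probed with primary antibodies at 4 °C for 8 h, then with secondary antibodies. Bands detected by ECL.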

SGC-7901 [5] = assay: Induction of apoptosis in human SGC-7901 cells assessed as downregulation of Bcl-2 level at 0.5 to 1.5 umol/L after 48 hrs Western blot analysis; assay type: functional, cell-based; settings: dose micromol/L 0.5-1.5, time 48.0 hrs
Outline: (§2)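 Western blot. Cells were treated with compound concentrations or DMSO for 48 h, then lysed, and lysates were denatured, run on SDS-PAGE and transferred to nitrocellulose. After blocking in 5% skimmed milk, membranes were incubated with primary antibodies at 4 °C for 8 h, then secondary antibodies, with ECL detection.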

HGC-27 [6] = assay: Induction of apoptosis in human HGC-27 cells assessed as downregulation of Bcl-2 level at 0.5 to 1.5 umol/L after 48 hrs Western blot analysis; assay type: functional, cell-based; settings: dose micromol/L 0.5-1.5, time 48.0 hrs; outline: as §2
HGC-27 [7] = assay: Induction of apoptosis in human HGC-27 cells assessed as cleavage of caspase-7 at 0.5 to 1.5 umol/L after 48 hrs Western blot analysis; assay type: functional, cell-based; settings: dose micromol/L 0.5-1.5, time 48.0 hrs; outline: as §2
SGC-7901 [8] = assay: Inhibition of Ras/Raf/MEK/ERK signalling pathway in human SGC-7901 cells assessed as decrease in c-Raf phosphorylation after 48 hrs by Western blot analysis; assay type: cell-based; settings: dose micromol/L 0.5-1.5, time 48.0 hrs; outline: as §1
HGC-27 [9] = assay: Cell cycle arrest in human HGC-27 cells assessed as accumulation at G2/M phase at 0.5 to 1.5 umol/L after 48 hrs by RNase/propidium iodide staining based flow cytometry; assay type: functional; settings: dose micromol/L 0.5-1.5, time 48.0 hrs
Outline: (§3)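 MGC-803, SGC-7901 and HGC-27 cells were seeded in 6-well plates and treated 48 h with compound or DMSO. Cells were then harvested and fixed in 70% cold ethanol at 4 °C for 8 h, and cell-cycle phase distribution was quantified by flow cytometry.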

MGC-803 [10] = assay: Inhibition of Akt/mTOR signalling pathway in human MGC-803 cells assessed as decrease in AKT phosphorylation at Ser473 residue at 0.5 to 1.5 umol/L after 48 hrs by Western blot analysis; assay type: cell-based; settings: dose micromol/L 0.5-1.5, time 48.0 hrs; outline: as §1
SGC-7901 [11] = assay: Induction of apoptosis in human SGC-7901 cells assessed as increase in nucleus concentration at 0.5 to 1.5 umol/L after 48 hrs by imaging analysis; assay type: functional, cell-based; settings: dose micromol/L 0.5-1.5, time 48.0 hrs
MGC-803 [12] = assay: Anticancer activity against human MGC-803 cells assessed as inhibition of cell proliferation after 48 hrs by MTT assay; assay type: functional, cell-based
Outline: (§4)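 MTT assay with 48 h compound exposure. MTT solution was then added and incubated 4 h at 37 °C, the supernatant discarded and formazan dissolved in DMSO, with absorbance read at 490 nm. IC50 values were calculated from three independent experiments, reported as mean SD.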

SGC-7901 [13] = assay: Induction of apoptosis in human SGC-7901 cells assessed as downregulation of c-IAP1 level at 0.5 to 1.5 umol/L after 48 hrs Western blot analysis; assay type: functional, cell-based; settings: dose micromol/L 0.5-1.5, time 48.0 hrs; outline: as §2
SGC-7901 [14] = assay: Cell cycle arrest at G2 phase in human SGC-7901 cells assessed as downregulation of Cyclin B level at 0.5 to 1.5 umol/L after 48 hrs by Western blot analysis; assay type: functional, cell-based; settings: dose micromol/L 0.5-1.5, time 48.0 hrs; outline: as §2
MCF7 = assay: Anticancer activity against human MCF7 cells assessed as inhibition of cell proliferation after 48 hrs by MTT assay; assay type: functional, cell-based; settings: MCF7, 48 h; outline: as §4
HGC-27 [15] = assay: Inhibition of Ras/Raf/MEK/ERK signalling pathway in human HGC-27 cells assessed as effect on RAS level at 0.5 to 1.5 umol/L after 48 hrs by Western blot analysis; assay type: cell-based; settings: dose micromol/L 0.5-1.5, time 48.0 hrs; outline: as §1
MGC-803 [16] = assay: Inhibition of Ras/Raf/MEK/ERK signalling pathway in human MGC-803 cells assessed as decrease in ERK1/2 phosphorylation after 48 hrs by Western blot analysis; assay type: cell-based; settings: dose micromol/L 0.5-1.5, time 48.0 hrs; outline: as §1
MGC-803 [17] = assay: Inhibition of Ras/Raf/MEK/ERK signalling pathway in human MGC-803 cells assessed as downregulation of FoxO3a expression at 0.5 to 1.5 umol/L after 48 hrs by Western blot analysis; assay type: cell-based; settings: dose micromol/L 0.5-1.5, time 48.0 hrs; outline: as §1
[18] = Selectivity index, ratio of IC50 for human GES1 cells to IC50 for human MGC-803 cells assessed as inhibition of cell proliferation after 48 hrs by MTT assay
Outline: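 Fold selectivity is the IC50 in GES-1 normal gastric epithelial cells divided by the IC50 in the gastric cancer line (HGC-27, MGC-803 or SGC-7901). Both IC50s come from 48 h exposure, MTT (4 h, 37 °C), DMSO solubilisation and 490 nm absorbance, with three independent experiments.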

HGC-27 [19] = assay: Inhibition of Ras/Raf/MEK/ERK signalling pathway in human HGC-27 cells assessed as decrease in c-Raf phosphorylation after 48 hrs by Western blot analysis; assay type: cell-based; settings: dose micromol/L 0.5-1.5, time 48.0 hrs; outline: as §1
HGC-27 [20] = assay: Induction of apoptosis in human HGC-27 cells assessed as upregulation of NOXA level at 0.5 to 1.5 umol/L after 48 hrs Western blot analysis; assay type: functional, cell-based; settings: dose micromol/L 0.5-1.5, time 48.0 hrs; outline: as §2
MGC-803 [21] = assay: Anticancer activity against human MGC-803 cells assessed as cell growth at 0.5 to 1.5 umol/L after 48 hrs by MTT assay relative to control; assay type: functional; settings: dose micromol/L 0.5-1.5
MGC-803 [22] = assay: Inhibition of Ras/Raf/MEK/ERK signalling pathway in human MGC-803 cells assessed as decrease in c-Raf phosphorylation after 48 hrs by Western blot analysis; assay type: cell-based; settings: dose micromol/L 0.5-1.5, time 48.0 hrs; outline: as §1
MGC-803 [23] = assay: Induction of apoptosis in human MGC-803 cells assessed as downregulation of c-IAP1 level at 0.5 to 1.5 umol/L after 48 hrs Western blot analysis; assay type: functional, cell-based; settings: dose micromol/L 0.5-1.5, time 48.0 hrs; outline: as §2
HGC-27 [24] = assay: Cell cycle arrest at M phase in human HGC-27 cells assessed as upregulation of p-Histone-3 level at 0.5 to 1.5 umol/L after 48 hrs by Western blot analysis; assay type: functional, cell-based; settings: dose micromol/L 0.5-1.5, time 48.0 hrs; outline: as §2
SGC-7901 [25] = assay: Inhibition of Ras/Raf/MEK/ERK signalling pathway in human SGC-7901 cells assessed as decrease in ERK1/2 phosphorylation after 48 hrs by Western blot analysis; assay type: cell-based; settings: dose micromol/L 0.5-1.5, time 48.0 hrs; outline: as §1
MGC-803 [26] = assay: Cell cycle arrest in human MGC-803 cells assessed as accumulation at G2/M phase at 0.5 to 1.5 umol/L after 48 hrs by RNase/propidium iodide staining based flow cytometry; assay type: functional; settings: dose micromol/L 0.5-1.5, time 48.0 hrs; outline: as §3
MGC-803 [27] = assay: Inhibition of Ras/Raf/MEK/ERK signalling pathway in human MGC-803 cells assessed as effect on RAS level at 0.5 to 1.5 umol/L after 48 hrs by Western blot analysis; assay type: cell-based; settings: dose micromol/L 0.5-1.5, time 48.0 hrs; outline: as §1
HGC-27 [28] = assay: Anticancer activity against human HGC-27 cells assessed as inhibition of cell proliferation after 48 hrs by MTT assay; assay type: functional, cell-based; outline: as §4
SGC-7901 [29] = assay: Cell cycle arrest at G2 phase in human SGC-7901 cells assessed as downregulation of CDK1 level at 0.5 to 1.5 umol/L after 48 hrs by Western blot analysis; assay type: functional, cell-based; settings: dose micromol/L 0.5-1.5, time 48.0 hrs; outline: as §2

**Q.** With `COc1cc(N(Cc2nc3ccccc3[nH]2)S(=O)(=O)c2ccc(C)cc2)cc(OC)c1OC` as the compound, how does the Activity (HGC-27 [1]) read?
**A.** Dose-dependent effect

**Q.** And the Activity (MGC-803 [2])?
**A.** Active

**Q.** And the Activity (MGC-803 [3])?
**A.** Dose-dependent effect

**Q.** What about the inhibition (HGC-27 [4]) of the same compound?
**A.** Active

**Q.** What about the Activity (SGC-7901 [5]) of the same compound?
**A.** Active

**Q.** What about the Activity (HGC-27 [6]) of the same compound?
**A.** Active

**Q.** What about the Activity (HGC-27 [7]) of the same compound?
**A.** Active

**Q.** What about the inhibition (SGC-7901 [8]) of the same compound?
**A.** Dose-dependent effect

**Q.** And the Activity (HGC-27 [9])?
**A.** Active

**Q.** And the inhibition (MGC-803 [10])?
**A.** Active

**Q.** What about the Activity (SGC-7901 [11]) of the same compound?
**A.** Active

**Q.** What about the Activity (MGC-803 [12]) of the same compound?
**A.** Dose-dependent effect

**Q.** What about the IC50 (MGC-803 [12]; MGC-803, 48 h) of the same compound?
**A.** 1020 nM

**Q.** What about the Activity (SGC-7901 [13]) of the same compound?
**A.** Active

**Q.** What about the Activity (SGC-7901 [14]) of the same compound?
**A.** Active

**Q.** And the IC50 (MCF7)?
**A.** 5400 nM

**Q.** What about the inhibition (HGC-27 [15]) of the same compound?
**A.** inactive

**Q.** What about the inhibition (MGC-803 [16]) of the same compound?
**A.** Dose-dependent effect

**Q.** And the inhibition (MGC-803 [17])?
**A.** Active

**Q.** And the “Ratio IC50” value [18]?
**A.** 14.9

**Q.** And the inhibition (HGC-27 [19])?
**A.** Dose-dependent effect

**Q.** And the Activity (HGC-27 [20])?
**A.** Active

**Q.** And the “fold change (FC)” value (MGC-803 [21])?
**A.** <2

**Q.** And the inhibition (MGC-803 [22])?
**A.** Dose-dependent effect

**Q.** What about the Activity (MGC-803 [23]) of the same compound?
**A.** Active

**Q.** What about the Activity (HGC-27 [24]) of the same compound?
**A.** Active

**Q.** And the inhibition (SGC-7901 [25])?
**A.** Dose-dependent effect

**Q.** What about the Activity (MGC-803 [26]) of the same compound?
**A.** Active

**Q.** And the inhibition (MGC-803 [27])?
**A.** inactive

**Q.** And the Activity (HGC-27 [28])?
**A.** Dose-dependent effect

**Q.** And the IC50 (HGC-27 [28]; HGC-27, 48 h)?
**A.** 1610 nM

**Q.** And the Activity (SGC-7901 [29])?
**A.** Active
